In ChEMBL document CHEMBL1153354, “Amide-containing diketoacids as HIV-1 integrase inhibitors: synthesis, structure-activity relationship analysis, and biological activity” (Bioorg Med Chem, 2009):

How the values were obtained:
[1] = target: T1, Human immunodeficiency virus type 1 integrase (Human immunodeficiency virus 1, UniProt Q7ZJM1); assay: Inhibition of HIV1 integrase strand transfer activity
How it was run: (§1)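 Wild-type IN (200 nM final) preincubated with inhibitor 30 min at 30 °C in buffer of 50 mM NaCl, 1 mM HEPES pH 7.5, 50 μM EDTA, 50 μM DTT, 10% glycerol, 7.5 mM MnCl2, 0.1 mg/mL BSA, 10 mM 2-mercaptoethanol, 10% DMSO, 25 mM MOPS pH 7.2. Then 20 nM 5'-32P-labeled linear oligonucleotide substrate added, 1 h further. Quenched with formamide/EDTA loading dye.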

[2] = target: T1, Human immunodeficiency virus type 1 integrase; assay: Inhibition of HIV1 integrase 3' processing activity; how it was run: as §1

T1 sequence (Q7ZJM1 whole entry): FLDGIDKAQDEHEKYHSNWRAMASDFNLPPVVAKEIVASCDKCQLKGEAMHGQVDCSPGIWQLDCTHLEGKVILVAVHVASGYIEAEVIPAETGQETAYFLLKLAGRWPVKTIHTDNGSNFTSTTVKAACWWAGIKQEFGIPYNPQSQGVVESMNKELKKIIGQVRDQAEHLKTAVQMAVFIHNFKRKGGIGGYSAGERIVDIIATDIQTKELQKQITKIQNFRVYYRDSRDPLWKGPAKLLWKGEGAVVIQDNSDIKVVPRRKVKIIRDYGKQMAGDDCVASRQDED

Compound	IC50 [1] [µM]	IC50 [2] [µM]
COc1cc(/C=C/C(=O)Nc2cccc(C(=O)/C=C(\O)C(=O)O)c2)ccc1O	11	42
O=C(Cc1ccccc1)Nc1cccc(C(=O)/C=C(\O)C(=O)O)c1	7	56
O=C(O)/C(O)=C/C(=O)c1cccc(NC(=O)c2ccccc2O)c1	11	41
O=C(O)/C(O)=C/C(=O)c1cccc(NC(=O)c2ccccc2)c1	31	> 100
O=C(O)/C(O)=C/C(=O)c1cccc(NC(=O)c2cc([N+](=O)[O-])cc([N+](=O)[O-])c2O)c1	2	8
COc1ccccc1C(=O)Nc1cccc(C(=O)/C=C(\O)C(=O)O)c1	13	73
O=C(/C=C/c1ccc(O)cc1)Nc1cccc(C(=O)/C=C(\O)C(=O)O)c1	7	26
O=C(/C=C/c1ccc(Cl)cc1)Nc1cccc(C(=O)/C=C(\O)C(=O)O)c1	4	18
Cc1cccc(C(=O)Nc2cccc(C(=O)/C=C(\O)C(=O)O)c2)c1O	10	48
O=C(/C=C/c1ccc(F)cc1)Nc1cccc(C(=O)/C=C(\O)C(=O)O)c1	7	22
COc1ccc(/C=C/C(=O)Nc2cccc(C(=O)/C=C(\O)C(=O)O)c2)cc1	11	30
O=C(O)/C(O)=C/C(=O)c1cccc(NC(=O)c2ccco2)c1	33	> 100
O=C(O)/C(O)=C/C(=O)c1cccc(NC(=O)c2ccc(O)cc2)c1	13	81
O=C(O)/C(O)=C/C(=O)c1cccc(NC(=O)c2cccc(Cl)c2)c1	15	57
O=C(O)/C(O)=C/C(=O)c1cccc(NC(=O)c2ccccc2Cl)c1	18	92
COc1cccc(C(=O)Nc2cccc(C(=O)/C=C(\O)C(=O)O)c2)c1	12	69
COc1ccc(C(=O)Nc2cccc(C(=O)/C=C(\O)C(=O)O)c2)cc1	19	95
